Data set [1] deals with Candida albicans. Put plainly: Antifungal activity against Candida albicans after 24 hrs by EUCAST method. The data set is classed as functional.
A short description of data set [2]: n-Octanol/water partition coefficient, log P of compound by HPLC analysis. The format is physicochemical.
A short description of data set [3]: Stability in human plasma by HPLC analysis. The format is ADME, cell-free. In a few lines: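 Compound stock was added to 80% human plasma (diluted with 0.02 M phosphate buffer, pH 7.4) at 37 °C. Samples taken over time were stopped with 0.01 M HCl in methanol and centrifuged 5 min at 5000 g. Supernatant was analysed by HPLC-UV at 274 nm (C18, water/ACN + 0.1% TFA, isocratic, 1 mL/min).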

The nature of data set [4]: Aqueous solubility of compound at 50 mg after 1 hr by HPLC analysis. The data set is classed as physicochemical. To be noted: water.
In data set [5] the test system is Candida tropicalis. Put plainly: Antifungal activity against Candida tropicalis KUEN 1025 assessed as zone of inhibition by disc diffusion method. The data set is classed as functional. In a few lines:
(§1)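 Disc diffusion on potato dextrose medium with 0.8% agar against Candida strains. Fluconazole and amphotericin B served as positive controls. Inhibition zone was measured in mm.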
(Agar diffusion results depend on both activity and mobility in agar.)

Data set [6] deals with Nakaseomyces glabratus. The data set is described as follows: Antifungal activity against Candida glabrata ATCC 2001 assessed as zone of inhibition by disc diffusion method. The data set is classed as functional. In a few lines: as §1
In data set [7] the test system is Candida albicans. Put plainly: Antifungal activity against Candida albicans ATCC 10231 assessed as zone of inhibition by disc diffusion method. The format is functional. In a few lines: as §1
Data set [8] relates to Candida parapsilosis. Put plainly: Antifungal activity against Candida parapsilosis ATCC 22019 assessed as zone of inhibition by disc diffusion method. The data set is classed as functional. An outline of the steps: as §1
For data set [9], the system named is Candida dubliniensis. The data set is described as follows: Antifungal activity against Candida dubliniensis CBS7987 assessed as zone of inhibition by disc diffusion method. The format is functional. An outline of the steps: as §1
Data set [10] relates to Blood. The data set is described as follows: Antioxidant activity in human blood assessed as total antioxidant capacity at 10 uM after 48 hrs (reference value: 6.3 +/- 0.5). The data set is classed as functional.
Data set [11] has as its system Enterococcus faecalis. The data set is described as follows: Antibacterial activity against Enterococcus faecalis incubated for 18 to 24 hrs by CLSI-based broth microdilution method. The data set is classed as functional. A general note: Dilution methods test growth across graded concentrations, often in twofold steps.
Data set [12] deals with Streptococcus agalactiae. The data set is described as follows: Antibacterial activity against Streptococcus agalactiae incubated for 18 to 24 hrs by CLSI-based broth microdilution method. The format is functional.
The subject of data set [13] is Pseudomonas aeruginosa. The data set is described as follows: Antibacterial activity against Pseudomonas aeruginosa incubated for 18 to 24 hrs by CLSI-based broth microdilution method. The data set is classed as functional.
Data set [14] has as its system Klebsiella pneumoniae. Put plainly: Antibacterial activity against Klebsiella pneumoniae incubated for 18 to 24 hrs by CLSI-based broth microdilution method. The format is functional.
Data set [15] deals with Streptococcus pyogenes. The data set is described as follows: Antibacterial activity against Streptococcus pyogenes incubated for 18 to 24 hrs by CLSI-based broth microdilution method. The format is functional.
The test system of data set [16] is Escherichia coli. Put plainly: Antibacterial activity against Escherichia coli incubated for 18 to 24 hrs by CLSI-based broth microdilution method. The format is functional.
The test system of data set [17] is Streptococcus pneumoniae. Put plainly: Antibacterial activity against Streptococcus pneumoniae incubated for 18 to 24 hrs by CLSI-based broth microdilution method. The format is functional.
For data set [18], the system named is Acinetobacter baumannii. The data set is described as follows: Antibacterial activity against Acinetobacter baumannii incubated for 18 to 24 hrs by CLSI-based broth microdilution method. The data set is classed as functional.
Data set [19] has as its system Staphylococcus epidermidis. Put plainly: Antibacterial activity against Staphylococcus epidermidis incubated for 18 to 24 hrs by CLSI-based broth microdilution method. The format is functional.
The test system of data set [20] is Staphylococcus aureus. The data set is described as follows: Antibacterial activity against Staphylococcus aureus incubated for 18 to 24 hrs by CLSI-based broth microdilution method. The format is functional.

The structures appear in SMILES notation. ≈ marks a conversion by molar mass, not a printed value. A value given as a limit tells only on which side of the number the result lay.

By MIC is commonly meant the lowest concentration that inhibits growth of the organism. Read a high MIC as a less susceptible organism. For orientation: logP means the decadic logarithm of the partition coefficient of the neutral form, usually between octanol and water. The low end stands for a more hydrophilic compound, the high end for a more lipophilic compound. A word on the solubility: it is the concentration that dissolves in the medium under given conditions. A high value points to a readily soluble substance. For orientation: MIC50 means an inhibitory concentration at the 50% level, which refers to growth in some studies and to a panel of isolates in others. Read a low MIC50 as higher susceptibility. By MIC90 is commonly meant an inhibitory concentration at the 90% level, which refers to growth in some studies and to a panel of isolates in others. A low value points to higher susceptibility.

As to `Cc1ccc(C(C)C)cc1OC(=O)CCC(=O)N[C@@H](CCCNC(=N)N)C(=O)O`, the MIC in data set [1] is over 6400 µg/mL.
For the molecule `Cc1ccc(C(C)C)cc1OC(=O)CCC(=O)N[C@@H](CCCCN)C(=O)O`, the minimal inhibitory concentration (MIC) in [1] was over 6400 µg/mL.
Still for that read-out and setting: then `Cc1ccc(C(C)C)cc1OC(=O)CCCC(=O)NCC(=O)O`, with over 6400 µg/mL.
Molecule `Cc1ccc(C(C)C)cc1OC(=O)CCCC(=O)O` returned an MIC in [1] of over 6400 µg/mL.
On to `Cc1ccc(C(C)C)cc1OC(=O)CCC(=O)NCC(=O)O`, for which, in data set [1], the lowest concentration to inhibit growth (MIC) was 6400 µg/mL (≈ 20800 µM).
Regarding `Cc1ccc(C(C)C)cc1OC(=O)CCCC(=O)N[C@@H](CCCNC(=N)N)C(=O)O`, the MIC in [1] is over 6400 µg/mL.
Take `Cc1ccc(C(C)C)cc1OC(=O)CCC(=O)N[C@@H](Cc1c[nH]cn1)C(=O)O`: in data set [1], the MIC was over 6400 µg/mL. Moreover, the logP in data set [2] was under 2.4.
As to `Cc1ccc(C(C)C)cc1OC(=O)CCCC(=O)N[C@@H](CCCCN)C(=O)O`, the MIC in [1] was over 6400 µg/mL.
Still for that read-out and setting: then `CC(C)=CCC[C@@H](C)CC(=O)Oc1cc(C(C)C)ccc1C`, with over 6400 µg/mL; and `CC(C)=CC(=O)Oc1cc(C(C)C)ccc1C`, with over 6400 µg/mL.
`CC(C)=CCOc1cc(C(C)C)ccc1C` registered a K in data set [3] of 0.0294 h⁻¹.
The molecule `Cc1ccc(C(C)C)cc1OC(=O)CCC(=O)NCCN.Cl` returned a minimum inhibitory concentration (MIC) in data set [1] of 3200 µg/mL.
In data set [1], `Cc1ccc(C(C)C)cc1OC(=O)CCCC(=O)N[C@@H](Cc1c[nH]cn1)C(=O)O` had a minimal inhibitory concentration (MIC) of over 6400 µg/mL. The solubility at 1 h in data set [4] turned out to be 3330 µg/mL (≈ 8300 µM). In data set [2], this molecule yielded a logP of under 2.4.
Take `Cc1ccc(C(C)C)cc1OC(=O)CCC(=O)NCCN(C)C.Cl`: in [1], the minimum inhibitory concentration (MIC) is over 6400 µg/mL.
`CC(C)=CCC/C(C)=C/COc1cc(C(C)C)ccc1C`: the K in data set [3] worked out at 0.1716 h⁻¹.
On to `Cc1ccc(C(C)C)cc1OC(=O)CCCC(=O)NCCN.Cl`, for which the minimal inhibitory concentration (MIC) in [1] is over 6400 µg/mL.
Still for that read-out and setting: as for `CC(C)=CCC/C(C)=C/C(=O)Oc1cc(C(C)C)ccc1C`, the figure is over 6400 µg/mL; as for `CC(C)=CCC/C(C)=C/CC/C(C)=C/COc1cc(C(C)C)ccc1C`, over 6400 µg/mL.
With `Cc1ccc(C(C)C)cc1OC(=O)CCCC(=O)NCCN(C)C.Cl`, the MIC in data set [1] is over 6400 µg/mL.
For the molecule `C[C@@H]1[C@H](O)[C@@H](C)/C=C/C=C/C=C/C=C/C=C/C=C/C=C/[C@H](O[C@@H]2O[C@H](C)[C@@H](O)[C@H](N)[C@@H]2O)C[C@@H]2O[C@](O)(C[C@@H](O)C[C@@H](O)[C@H](O)CC[C@@H](O)C[C@@H](O)CC(=O)O[C@H]1C)C[C@H](O)[C@H]2C(=O)O` [AMPHOTERICIN B], the “inhibition zone (IZ)” value is recorded as 10 mm in [5]; 12 mm in [6]; 10 mm in data set [7]; 9 mm in data set [8]; 10 mm in data set [9].
Consider `O=C1O[C@H]([C@@H](O)CO)C(O)=C1O` [ASCORBIC ACID], for which, in [10], the Activity is reported as 19.4.
For the molecule `Cc1ccc(C(C)C)cc1O` [CARVACROL], the MIC in data set [11] is 128 to 512 µg/mL (≈ 852 to 3410 µM); in data set [12] it was 256 to 512 µg/mL (≈ 1700 to 3410 µM); in data set [13], at least 512 µg/mL; in data set [14] it was 512 µg/mL (≈ 3410 µM); in data set [15], 64 to 256 µg/mL (≈ 426 to 1700 µM); in [16], 256 µg/mL (≈ 1700 µM). Besides, the MIC is 1250 µg/mL (≈ 8320 µM) in data set [1]; 64 to 256 µg/mL (≈ 426 to 1700 µM) in [17]; 64 to 256 µg/mL (≈ 426 to 1700 µM) in [18]; 256 µg/mL (≈ 1700 µM) in data set [19]; 256 µg/mL (≈ 1700 µM) in [20]. Besides, the MIC50 in data set [11] was 256 µg/mL (≈ 1700 µM); in data set [12] it was 256 µg/mL (≈ 1700 µM); in data set [13], over 512 µg/mL; in data set [14], 512 µg/mL (≈ 3410 µM); in data set [15], 128 µg/mL (≈ 852 µM); in [16], 256 µg/mL (≈ 1700 µM). The MIC50 in data set [17] was found to be 128 µg/mL (≈ 852 µM); in [18], 128 µg/mL (≈ 852 µM); in data set [19], 256 µg/mL (≈ 1700 µM); in [20], 256 µg/mL (≈ 1700 µM). Besides, the MIC90 in data set [11] was 256 µg/mL (≈ 1700 µM); in data set [12], 512 µg/mL (≈ 3410 µM); in data set [13], over 512 µg/mL; in [14], 512 µg/mL (≈ 3410 µM); in [15] it was 256 µg/mL (≈ 1700 µM); in [16], 256 µg/mL (≈ 1700 µM). Further, the MIC90 in data set [17], in data set [18], in data set [19] and in [20] was 256 µg/mL (≈ 1700 µM) each time. The “inhibition zone (IZ)” value in [5] is 10 mm; in data set [6], 8 mm; in data set [7], 9 mm; in data set [8], 7 mm; in [9], 7 mm. The logP in data set [2] is 3.5.
Regarding `OC(Cn1cncn1)(Cn1cncn1)c1ccc(F)cc1F` [FLUCONAZOLE], in data set [1], the lowest concentration to inhibit growth (MIC) was 250 µg/mL (≈ 816 µM).
